The source made the active and inactive calls. The rule behind the calls is not given here.
Assays:
HepG2 = experiment: Antiproliferative activity against human HepG2 cells after 48 hrs by MTT assay; format: functional, cell-based; settings: HepG2, 48 h
In short: (§1)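 Cells in log phase seeded at about 1.0 × 10^5 cells/mL in 96-well plates, left 12 h at 37 °C, 5% CO2. Compounds dissolved in DMSO, added at 2.5, 5, 10, 20 and 50 µM, 48 h exposure. Absorbance read at 570/630 nm dual wavelength. Survival expressed relative to negative control. IC50 by Bliss method (n = 5), tests done in triplicate.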

[1] = Antiproliferative activity against human NCI-460 cells after 48 hrs by MTT assay; format: functional, cell-based; settings: NCI-460, 48 h; in short: as §1
HCT-116 = experiment: Antiproliferative activity against human HCT116 cells after 48 hrs by MTT assay; format: functional, cell-based; settings: HCT-116, 48 h; in short: as §1
[2] = Inhibition of His-tagged full-length Hsp90 (unknown origin)/GST-tagged Cdc37M (unknown origin) interaction after 1 hr by HTRF assay; parameters: species or system Homo sapiens
In short: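 TR-FRET in PBS containing 400 mM KF, pH 7.3. His-tagged full-length Hsp90 and GST-Cdc37M, each 250 nM final, incubated with compound for 1 h at 37 °C. Anti-GST-Cryptate and anti-6His-XL665 then added for a further 0.5 h at 37 °C. Excitation 320 nm, emission 665/620 nm, reported as ratio ×10,000. Negative and blank controls run in each assay.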

Homo sapiens = species on record: Homo sapiens; experiment: Inhibition of HSP90/Cdc37 interaction assessed as reversal of drug resistance by measuring ratio of IC50 for human doxorubicin-resistant NCI-H460 cells to IC50 for human NCI-H460 cells
In short: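 Resistance factor is the ratio of IC50 in NCI-H460/DOX cells to IC50 in parental NCI-H460 cells. […] Values are mean ± SD of five separate experiments. Doxorubicin serves as the positive control.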

[3] = Inhibition of HSP90/Cdc37 interaction in human doxorubicin-resistant NCI-H460 cells assessed as reduction in cell proliferation after 48 hrs by MTT assay; settings: NCI-H460, 48 h; in short: as §1
MCF7 = experiment: Antiproliferative activity against human MCF7 cells after 48 hrs by MTT assay; format: functional, cell-based; settings: MCF7, 48 h; in short: as §1
A549 [4] = experiment: Antiproliferative activity against human A549 cells after 48 hrs by MTT assay; format: functional, cell-based; settings: A549, 48 h; in short: as §1
A549 [5] = experiment: Inhibition of Hsp90/Cdc37 interaction in human A549 cells assessed as downregulation of Cdc37 in immunoprecipitated HSP90 complex at 10 uM after 24 hrs by Western blot analysis; format: cell-based
In short: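 A549 cells exposed to 5 and 10 µM for 24 h, geldanamycin 10 µM as comparator. Lysis in 20 mM Tris-HCl pH 7.4, 25 mM NaCl, 2 mM DTT, 20 mM Na2MoO4, 0.1% NP-40 and protease inhibitors. 500 µg protein immunoprecipitated overnight at 4 °C with anti-Hsp90 antibody, captured on protein G agarose, washed five times and boiled. Cdc37 and Hsp90 detected by Western blot, with input also blotted.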

Structure (SMILES)	IC50 (HepG2)	IC50 [1]	IC50 (HCT-116)	IC50 [2]	Ratio IC50 (Homo sapiens)	IC50 [3]	IC50 (MCF7)	IC50 (A549 [4])	inhibition (A549 [5])
CCOC(=O)[C@@]1(C)CC[C@]2(C)CC[C@]3(C)C(=CC(=O)[C@@H]4[C@@]5(C)CC[C@H](OC(=O)CCC(=O)Nc6nc7ccc(Cl)cc7s6)C(C)(C)[C@@H]5CC[C@]43C)[C@@H]2C1	12.4 µM	10.6 µM	11 µM	0.83 µM	1.13	12 µM	8.66 µM	6.09 µM	
COc1cccc2c1C(=O)c1c(O)c3c(c(O)c1C2=O)C[C@@](O)(C(=O)CO)C[C@@H]3O[C@H]1C[C@H](N)[C@H](O)[C@H](C)O1 [DOXORUBICIN]		5.18 µM			7.33	38 µM			
CCOC(=O)[C@@]1(C)CC[C@]2(C)CC[C@]3(C)C(=CC(=O)[C@@H]4[C@@]5(C)CC[C@H](OC(=O)CCC(=O)Nc6nc7ccccc7s6)C(C)(C)[C@@H]5CC[C@]43C)[C@@H]2C1	25.8 µM	16.4 µM	22.3 µM	9.09 µM	1.17	19.2 µM	20.5 µM	18.8 µM	
CCOC(=O)[C@@]1(C)CC[C@]2(C)CC[C@]3(C)C(=CC(=O)[C@@H]4[C@@]5(C)CC[C@H](OC(=O)CCC(=O)Nc6nc7c(F)cccc7s6)C(C)(C)[C@@H]5CC[C@]43C)[C@@H]2C1	12.5 µM	12.5 µM	10.1 µM	1.05 µM	1.23	15.4 µM	10.9 µM	9.07 µM	
CC(=O)O[C@H]1CC[C@]2(C)[C@H]3C(=O)C=C4[C@@H]5C[C@@](C)(C(=O)Nc6nc7ccc(C)cc7s6)CC[C@]5(C)CC[C@@]4(C)[C@]3(C)CC[C@H]2C1(C)C	> 100 µM		> 100 µM	> 100 µM			> 100 µM	> 100 µM	
CC(=O)O[C@H]1CC[C@]2(C)[C@H]3C(=O)C=C4[C@@H]5C[C@@](C)(C(=O)Nc6nc7ccc(Cl)cc7s6)CC[C@]5(C)CC[C@@]4(C)[C@]3(C)CC[C@H]2C1(C)C	73.1 µM		68.5 µM	77.6 µM			66.7 µM	62.6 µM	
CCOC(=O)[C@@]1(C)CC[C@]2(C)CC[C@]3(C)C(=CC(=O)[C@@H]4[C@@]5(C)CC[C@H](OC(=O)CCC(=O)Nc6nc7c(Cl)cccc7s6)C(C)(C)[C@@H]5CC[C@]43C)[C@@H]2C1	17 µM	14 µM	15.4 µM	1.67 µM	1.29	18.1 µM	15 µM	13.6 µM	
CCOC(=O)[C@@]1(C)CC[C@]2(C)CC[C@]3(C)C(=CC(=O)[C@@H]4[C@@]5(C)CC[C@H](OC(=O)CCC(=O)Nc6nc7ccc(OC)cc7s6)C(C)(C)[C@@H]5CC[C@]43C)[C@@H]2C1	20.4 µM		21.3 µM	8.24 µM			18.5 µM	15.5 µM	
COc1cccc2sc(NC(=O)[C@@]3(C)CC[C@]4(C)CC[C@]5(C)C(=CC(=O)[C@@H]6[C@@]7(C)CC[C@H](OC(C)=O)C(C)(C)[C@@H]7CC[C@]65C)[C@@H]4C3)nc12	> 100 µM		> 100 µM	> 100 µM			> 100 µM	> 100 µM	
CC(=O)O[C@H]1CC[C@]2(C)[C@H]3C(=O)C=C4[C@@H]5C[C@@](C)(C(=O)Nc6nc7c(F)cccc7s6)CC[C@]5(C)CC[C@@]4(C)[C@]3(C)CC[C@H]2C1(C)C	> 100 µM		> 100 µM	> 100 µM			> 100 µM	> 100 µM	
COc1ccc2nc(NC(=O)[C@@]3(C)CC[C@]4(C)CC[C@]5(C)C(=CC(=O)[C@@H]6[C@@]7(C)CC[C@H](OC(C)=O)C(C)(C)[C@@H]7CC[C@]65C)[C@@H]4C3)sc2c1	85.6 µM		> 100 µM	90.1 µM			81.2 µM	75.5 µM	
CC1(C)[C@@H](O)CC[C@]2(C)[C@H]3C(=O)C=C4[C@@H]5C[C@@](C)(C(=O)Nc6nc7ccc(Br)cc7s6)CC[C@]5(C)CC[C@@]4(C)[C@]3(C)CC[C@@H]12	39.5 µM		37.4 µM	41.3 µM			33.8 µM	33.4 µM	
Cc1ccc2nc(NC(=O)[C@@]3(C)CC[C@]4(C)CC[C@]5(C)C(=CC(=O)[C@@H]6[C@@]7(C)CC[C@H](O)C(C)(C)[C@@H]7CC[C@]65C)[C@@H]4C3)sc2c1	27.6 µM		18.7 µM	83.2 µM			23.2 µM	22.4 µM	
COC1=C2C[C@@H](C)C[C@H](OC)[C@H](O)[C@@H](C)/C=C(\C)[C@H](OC(N)=O)[C@@H](OC)/C=C\C=C(/C)C(=O)NC(=CC1=O)C2=O									inactive
